# Where two headings read alike, the source gives them in different places.
# Columns and labels:
# PHD1 [1] = target: T1, PHD1 (Homo sapiens, UniProt Q96KS0); experiment: Biochemical HIF-PH enzyme assay; conditions: for dependence of potency (IC50) on Fe^2+ concentration: Fe^2+ varied in reaction buffer (3 μM and 30 μM, Figure 3); for LipE (lipophilic binding efficiency): LipE=pIC50−logD 7.5; for BEI (binding efficiency index): from pIC50 and molecular weight
# Summary of the method: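 Human HIF-PH hydroxylates Pro564 of a HIF peptide (aa 556–574). The hydroxylated peptide binds europium-labelled recombinant VBC complex, and inhibition is read as lower fluorescence. Iron dependence was tested at 3 and 30 μM Fe²⁺. LipE = pIC50 − logD7.5; BEI derived from pIC50 and corrected molecular weight.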
# [2] = test system: endogenous HIF in recombinant A549 lung carcinoma cell; experiment: HIF-reporter cell assay; assay type: cell-based
# [3] = logD 7.5 by HPLC retention time correlation; assay type: physicochemical; conditions: pH 7.5
# Summary of the method: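 logD at pH 7.5 was estimated by correlating HPLC retention times with those of reference compounds of known logD7.5.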
# Aqueous solubility = assay type: physicochemical; conditions: water
# [4] = test system: broad range of targets including 2‐OG‐dependent dioxygenases, metalloenzymes, nuclear hormone receptors and cell surface receptors; experiment: Lead profiling selectivity panel
# [5] = Elimination of iron via urine in rats; assay type: in vivo; conditions: oral administration
# [6] = test system: hematocrit and reticulocytes; experiment: Hematocrit and reticulocytes in mice; assay type: in vivo
# [7] = Pharmacokinetic studies in rats; assay type: in vivo; conditions: rat; for clearance: blood, iv, 2 mg/kg; for Relative bioavailability (Tylose suspension) / bioavailability as Tylose suspension: p.o.; for Relative bioavailability (Tylose suspension): 0.5 % Tylose in water vs solution; for bioavailability as Tylose suspension: 0.5 % Tylose in water
# plasma EPO [8] = experiment: Plasma EPO in rats after oral dosing; assay type: in vivo; conditions: 4 h (Figure 7), BAY-908 50 mg kg^−1
# plasma EPO [9] = experiment: EPO mRNA / plasma EPO in mice; assay type: in vivo; conditions: for plasma EPO concentration: 4 h after p.o. dosing of 100 mg kg^−1, baseline ≈120 pg mL^−1
# EPO in HuH cells = experiment: EPO induction in hepatoma HuH cells; assay type: cell-based, human
# HIF‐1α in HeLa cells = experiment: Induction of HIF-1α in HeLa cell cultures; assay type: cell-based; conditions: human HeLa cell cultures
# major CYP isoforms = experiment: CYP profile; assay type: in vitro ADME
# [10] = sodium salt; cited from earlier work
# [11] = cited from earlier work
# PHD3 = conditions: salt-free compound; cited from earlier work
# PHD1 [12] = target: T1, PHD1; conditions: cited from earlier work
# [13] = pKa determination by spectrophotometry; assay type: physicochemical; conditions: aqueous solution
# [14] = metabolite of molidustat; cited from earlier work
# [15] = Homo sapiens, A549, read-out: EC50 HIF-reporter cell assay
# T1 sequence (Q96KS0 whole entry, the tested form may be a part): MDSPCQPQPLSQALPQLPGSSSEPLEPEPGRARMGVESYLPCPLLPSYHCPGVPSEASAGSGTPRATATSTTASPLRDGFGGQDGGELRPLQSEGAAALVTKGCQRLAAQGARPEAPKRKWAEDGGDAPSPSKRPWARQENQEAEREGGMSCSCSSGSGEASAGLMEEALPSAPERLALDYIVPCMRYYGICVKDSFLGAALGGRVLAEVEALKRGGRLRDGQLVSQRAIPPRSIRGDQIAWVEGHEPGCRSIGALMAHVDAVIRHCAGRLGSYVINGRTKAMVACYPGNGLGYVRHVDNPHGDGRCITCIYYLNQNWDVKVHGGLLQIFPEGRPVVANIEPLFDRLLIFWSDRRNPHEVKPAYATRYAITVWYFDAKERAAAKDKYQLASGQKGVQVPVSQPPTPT
compound,measurement,setting,value
O=c1c(-n2ccnn2)c[nH]n1-c1ccccn1 [Compound 41],IC50,PHD1 [1],0.79 µM
same,EC50,[2]; [15],> 20 µM
O=c1c(-c2cccnc2)c[nH]n1-c1cc(CO)ccn1 [Compound 17],IC50,PHD1 [1],1.5 µM
"Oc1c(-c2cccnc2)cnn1-c1ccccn1 [Compound 1, 1‐(Pyridin‐2‐yl)‐4‐(pyridin‐3‐yl)‐1H‐pyrazol‐5‐ol]",chromatographic logD,[3],0.6
same,solubility,Aqueous solubility,< 1 µg/mL
same,selectivity profile in lead profiling panel,[4],favorable
same,elimination of iron via urine,[5],did not result in any increased elimination of iron via urine
same,IC50,PHD1 [1],0.43 µM
same,dependence of potency (IC50) on Fe^2+ concentration,PHD1 [1],only minor changes
same,LipE (lipophilic binding efficiency),PHD1 [1],5.8
same,BEI (binding efficiency index),PHD1 [1],26.7
same,EC50,[2]; [15],4.9 µM
same,hematocrit and reticulocytes,[6],increase
same,clearance,[7],48.3 mL/min/kg
same,Relative bioavailability (Tylose suspension),[7],26%
same,plasma EPO concentration in rats,plasma EPO [8],increased
same,plasma EPO concentration,plasma EPO [9],≈ 900 pg mL^−1
same,EPO mRNA and plasma EPO levels / EPO induction,plasma EPO [9]; after i.p. and p.o. administration,increased
same,EC50,"EPO in HuH cells; Homo sapiens, read-out: EC50 EPO mRNA induction",1.9 µM
same,increase in EPO concentration in the supernatant compared with baseline,EPO in HuH cells; human hepatoma HuH cells,threefold
same,concentration at which HIF‐1α was detected,HIF‐1α in HeLa cells,> 0.25 µM
same,CYP profile / CYP inhibition,major CYP isoforms,clean
Oc1c(-c2cccnc2)ncnc1-c1ccccn1 [Compound 10],IC50,PHD1 [1],> 50 µM
"[Na+].[O-]c1c(-n2ccnn2)cnn1-c1cc(N2CCOCC2)ncn1 [Compound 84, Sodium 1‐[6‐(morpholin‐4‐yl)pyrimidin‐4‐yl]‐4‐(1 H ‐1,2,3‐triazol‐1‐yl)‐1H‐pyrazol‐5‐olate]",solubility in water,[10],28000 µg/mL
same,water content,"[11]; 20–35 °C, normal pressure",< 0.5 % w/w
same,change of water content,[11]; relative humidity of up to 90 %,< 0.5 % w/w
Cc1ccnc(-n2[nH]cc(-c3cccnc3)c2=O)c1 [Compound 11],IC50,PHD1 [1],0.34 µM
Nc1c(-c2cccnc2)cnn1-c1ccccn1 [Compound 6],IC50,PHD1 [1],> 50 µM
O=c1c(-c2cccnc2)c[nH]n1-c1ccc(COCc2ccccc2)cn1 [Compound 27],IC50,PHD1 [1],1.1 µM
Cc1ccc(-n2[nH]cc(-c3cccnc3)c2=O)nc1 [Compound 12],IC50,PHD1 [1],1.7 µM
Cc1nn(-c2ccccn2)c(O)c1-c1cccnc1 [Compound 3],IC50,PHD1 [1],3.5 µM
O=c1c(-c2cnccn2)c[nH]n1-c1ccccn1 [Compound 36],IC50,PHD1 [1],28 µM
COc1cc(-n2[nH]cc(-c3cccnc3)c2=O)ncn1 [Compound 20],IC50,PHD1 [1],0.88 µM
"[Cl][Co][Cl] [cobalt chloride, reference compound]",EC50,"[2]; read-out: EC50 HIF-reporter cell assay, A549 HIFRE2 luciferase reporter",~50 µM
"Oc1c(-n2ccnn2)cnn1-c1cc(N2CCOCC2)ncn1 [Compound 45, 1‐[6‐(Morpholin‐4‐yl)pyrimidin‐4‐yl]‐4‐(1H‐1,2,3‐triazol‐1‐yl)‐1H‐pyrazol‐5‐ol]",chromatographic logD,[3],0.27
same,solubility,Aqueous solubility,140 µg/mL
same,selectivity profile in lead profiling panel,[4],favorable
same,IC50,PHD3,0.45 µM
same,change in potency on variation of Fe^2+ concentration,PHD1 [12]; Fe^2+ in the reaction buffer varied by a factor of 30,≤ 2 fold
same,IC50,"PHD1 [12]; biochemical assay, PHD1, HCl salt, ref 30 (WO2008067871 A1, example 72)",0.49 µM
same,dependence of potency (IC50) on Fe^2+ concentration,PHD1 [1],independent
same,LipE (lipophilic binding efficiency),PHD1 [1],6.1
same,BEI (binding efficiency index),PHD1 [1],20.1
same,EC50,[2]; [15],8.4 µM
same,clearance,[7],18.3 mL/min/kg
same,bioavailability as Tylose suspension,[7],remained unchanged
same,Relative bioavailability (Tylose suspension),[7],102%
same,plasma EPO concentration in rats,plasma EPO [8],Very high EPO induction
same,plasma EPO concentration,plasma EPO [9],≈ 4000 pg mL^−1
same,pK a,[13],4.4
same,water uptake,"[11]; 20–35 °C, normal pressure, >20 % relative humidity",up to 6 % w/w
same,CYP profile / CYP inhibition,major CYP isoforms,favorable
Cc1cn(-c2c[nH]n(-c3ccccn3)c2=O)nn1 [Compound 42],IC50,PHD1 [1],0.33 µM
O=c1c(-c2cccnc2)c[nH]n1-c1cc(N2CCOCC2)ncn1 [Compound 23],IC50,PHD1 [1],0.18 µM
Cc1cccc(-n2[nH]cc(-c3cccnc3)c2=O)n1 [Compound 13],IC50,PHD1 [1],8.9 µM
Cn1cc(-c2cccnc2)c(=O)n1-c1ccccn1 [Compound 9],IC50,PHD1 [1],> 50 µM
N#Cc1ccc(-c2c[nH]n(-c3ccccn3)c2=O)cn1 [Compound 34],IC50,PHD1 [1],0.1 µM
S=c1c(-c2cccnc2)c[nH]n1-c1ccccn1 [Compound 5],IC50,PHD1 [1],7.5 µM
O=c1c(-n2cnc(C(F)(F)F)c2)c[nH]n1-c1ccccn1 [Compound 38],IC50,PHD1 [1],0.15 µM
"O=C(O)[C@H]1O[C@@H](n2cc(-n3ccnn3)c(=O)n2-c2cc(N3CCOCC3)ncn2)[C@H](O)[C@@H](O)[C@@H]1O [Compound 85, 1‐(Beta‐D‐glucopyranuronosyl)‐2‐[6‐(morpholin‐4‐yl)pyrimidin‐4‐yl]‐4‐(1H‐1,2,3‐triazol‐1‐yl)‐1,2‐dihydro‐3H‐pyrazol‐3‐one]",excreted via urine,[14],85 % of dose
same,CYP profile / CYP inhibition,major CYP isoforms,no relevant CYP inhibition
COc1ccc(-c2c[nH]n(-c3ccccn3)c2=O)cn1 [Compound 33],IC50,PHD1 [1],0.19 µM
Cc1cncc(-c2cnn(-c3ccccn3)c2O)c1 [Compound 30],IC50,PHD1 [1],1.7 µM
"CC(=O)N(O)CCCCCNC(=O)CCC(=O)N(O)CCCCCNC(=O)CCC(=O)N(O)CCCCCN [deferoxamine, reference compound]",EC50,[2]; [15],~25 µM
COc1c(-c2cccnc2)cnn1-c1ccccn1 [Compound 8],IC50,PHD1 [1],> 50 µM
O=c1c(-c2cccnc2)c[nH]n1-c1cc(COCc2ccccc2)ccn1 [Compound 18],IC50,PHD1 [1],2.9 µM
O=c1c(-c2cccnc2)n[nH]n1-c1ccccn1 [Compound 4],IC50,PHD1 [1],24 µM
O=c1c(-c2cccnc2)c[nH]n1-c1cc(N2CCCCC2)ncn1 [Compound 22],IC50,PHD1 [1],1.5 µM
CCOC(=O)c1ccc(-n2[nH]cc(-c3cccnc3)c2=O)nc1 [Compound 25],IC50,PHD1 [1],0.65 µM
same,EC50,[2]; [15],5.3 µM
N#Cc1cncc(-c2cnn(-c3ccccn3)c2O)c1 [Compound 35],IC50,PHD1 [1],1 µM
"Oc1c(-n2ccnc2)cnn1-c1cc(N2CCCCC2)ncn1 [Compound 44, 4‐(1H‐Imidazol‐1‐yl)‐1‐[6‐(piperidin‐1‐yl)pyrimidin‐4‐yl]‐1H‐pyrazol‐5‐ol]",chromatographic logD,[3],1
same,solubility,Aqueous solubility,520 µg/mL
same,IC50,PHD1 [1],0.5 µM
same,LipE (lipophilic binding efficiency),PHD1 [1],5.3
same,BEI (binding efficiency index),PHD1 [1],20.2
same,early safety profile,Early safety profile,not optimal
same,EC50,[2]; [15],4.9 µM
same,clearance,[7],21.7 mL/min/kg
same,bioavailability as Tylose suspension,[7],remained unchanged
same,Relative bioavailability (Tylose suspension),[7],97%
same,plasma EPO concentration in rats,plasma EPO [8],improved
same,plasma EPO concentration,plasma EPO [9],≈ 3000 pg mL^−1
same,CYP profile / CYP inhibition,major CYP isoforms,not optimal
Cc1ccc(-c2c[nH]n(-c3ccccn3)c2=O)cn1 [Compound 31],IC50,PHD1 [1],3.2 µM
